# Measurements from PMC3926093 (Biochemistry, 2013).
# Target: LigAB (Sphingobium sp. SYK-6, UniProt P22635+P22636)
# Experiment: inhibition of PCA dioxygenation, O2 consumption, Clark-type electrode
# Assay type: biochemical
# Conditions: read-out: % inhibition ^b
# Outline: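 Anaerobically purified LigAB (His-tag removed) started the reaction at 3–7 nM final. Reactions ran in air-saturated 50 mM Tris pH 7.5 at 25 °C with 500 μM PCA plus 1 mM test compound, read by O2 consumption. Percent inhibition came from comparing rates with those of PCA-only assays run directly before and after.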
# LigAB, sequence (P22635 whole entry): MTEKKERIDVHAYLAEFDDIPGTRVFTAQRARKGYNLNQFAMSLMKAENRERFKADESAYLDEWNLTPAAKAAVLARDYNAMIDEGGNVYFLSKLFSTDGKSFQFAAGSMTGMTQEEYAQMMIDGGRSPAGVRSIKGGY
# LigAB, sequence (P22636 whole entry): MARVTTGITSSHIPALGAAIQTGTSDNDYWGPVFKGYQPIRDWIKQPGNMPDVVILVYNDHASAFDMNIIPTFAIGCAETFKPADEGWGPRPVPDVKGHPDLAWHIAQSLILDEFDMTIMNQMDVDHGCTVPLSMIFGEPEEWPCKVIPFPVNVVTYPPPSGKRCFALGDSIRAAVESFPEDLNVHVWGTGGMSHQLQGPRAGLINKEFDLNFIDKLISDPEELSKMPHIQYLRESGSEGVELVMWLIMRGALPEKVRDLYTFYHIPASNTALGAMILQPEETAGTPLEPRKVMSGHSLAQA
row,inhibition at 1000 µM [%],SMILES
1,28,Cc1ccc(O)c(O)c1 [4-methylcatechol]
2,31,O=[N+]([O-])c1ccc(O)c(O)c1 [4-nitrocatechol]
